High-throughput results (PubChem)
Many of the other results were omitted from the sample, so hits are more common in it than they were.
UPR XBP1 act: adaptive UPR (XBP1) activation; 330,000 tested, 0.33% active; activation, % at 20 µM; AID 463104; CHO-XBP1 luciferase reporter, IRE1-XBP1 UPR activation, luminescence; percent of tunicamycin response, DMSO as zero;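 active = versus positive control, 20 µM dose yields 30% or more activation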
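incubation = overnight seeding at 37 °C, 6 h compound treatment at 37 °C | assay system = CHO-XBP1 cells stably carrying IRE1-XBP1-driven luciferase reporter | input = 1000 cells per well | detection = luciferase luminescence | dosing = single point, 20 µM final compound, 1% DMSO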
UPR CHOP act: apoptotic UPR (CHOP) activation; activation, % at 10 µM; 330,000 tested, 0.34% active; AID 449763; CHO-CHOP luciferase reporter, luminescence; percent of tunicamycin response over DMSO baseline;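 active = at 10 µM dose, activation of 40% or more, normalized to positive control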
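Assay system: CHO-CHOP cells, stable luciferase reporter of PERK-eIF2a-CHOP signalling / Buffer or medium: F12 plus 10% serum / Compound dosing: one dose, 10 µM in 0.5% DMSO / Times: 6 h compound treatment, 37 °C / Technique: luciferase luminescence / Read-out: % reporter activation, DMSO baseline versus tunicamycin full activation / Benchmarks: tunicamycin and DMSO controls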
T cruzi inh: blocks replication of Trypanosoma cruzi; inhibition, % (no concentration beside the values); 300,000 tested, 1.4% active; AID 1885; T. cruzi beta-gal in NIH3T3, luminescence, 90 h;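 active = mean inhibition across valid replicates above about 55%, limit read from the data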;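 also: signal also drops with host cell toxicity which is not excluded here; higher percent means less beta-gal luminescence so fewer parasites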
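Assay system: NIH/3T3 host cells with β-galactosidase reporter T. cruzi; input: 5,000 host fibroblasts per well; compound: single 50 nL compound addition per well in DMSO; timing: ≥90 h infection period, 3 h prior cell attachment; measured by: GalScreen β-gal luminescence, detergent lysis, 60 min; evaluation: percent inhibition of parasite-derived β-gal signal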
Dynein cargo inh: dynein cargo transport inhibition. 220,000 tested, 0.47% active. z-score, hits read low. 3617.4 mouse cells, GR-EGFP nuclear translocation imaging; test concentration mostly 20 µM; stimulated with dexamethasone, 1 µM; hits give low values. AID 1381;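 active = plate z-score of nuclear minus cytoplasmic receptor signal below a set negative limit, without overly bright fluorescence or cell loss, cut at about -3.5 in these data, passing the limit was not always enough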;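 also: z-score of nuclear minus cytoplasmic ring GR-EGFP intensity difference per well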
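Also added: dexamethasone, 1.0 µM final. Medium: tet-free, stripped-serum medium. Detection: fixed, Hoechst-stained cells imaged at 10x for EGFP. Read-out: nuclear-to-cytoplasmic GR-EGFP distribution per well. Times: induction 48 h, compound 1 h, agonist 30 min.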
Lmaj promast: reduces viability of Leishmania major promastigotes. resazurin fluorescence viability. inhibition, % at 10 µM. 200,000 tested, 9% active. AID 1063; in the data active = inhibition above about 50%;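 also: promastigotes grown with compound for 44 hours at 28 °C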
CHOP inh: blocks CHOP induction under ER stress; CHO-K1 CHOP-promoter luciferase, tunicamycin-induced, 15-18 h; inhibition, % at 10 µM; 220,000 tested, 3.8% active;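 active = compounds that reduced the stress-induced luciferase reporter signal by more than about 70% of percent inhibition, limit read from the data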
Each line names hits and unclear results; the compound was inactive in the other large screens.

COc1ccccc1N(C)S(=O)(=O)c1ccc(C(=O)Nc2ccc(C)cc2C)cc1	none (no result: T cruzi inh, Dynein cargo inh, Lmaj promast, CHOP inh)
N/C(=N\c1nc2ccccc2o1)NC(=O)c1ccccc1Br	none (no result: Lmaj promast)
Cc1ccc(-c2nc(Nc3cccc(O)c3)c3ccccc3n2)cc1	none (no result: Dynein cargo inh, Lmaj promast, CHOP inh)
O=C(Nc1ccc(OC(F)(F)F)cc1)Nc1cccnc1	none (no result: Lmaj promast)
Cc1noc(C)c1COc1ccccc1C(=O)NCCOc1ccccc1	none (no result: T cruzi inh, Dynein cargo inh, Lmaj promast, CHOP inh)
CCOC(=O)N1CCN(C(=O)CSc2nc(=O)n3ccc(C)cc3n2)CC1	none (no result: Dynein cargo inh, Lmaj promast, CHOP inh)
Nc1cc(C(=O)OCC(=O)NNC(=O)c2cccs2)ccc1Cl	none (no result: Dynein cargo inh, Lmaj promast, CHOP inh)
CC(NC(=O)/C(C#N)=C/c1ccc(OCC(=O)O)cc1)c1ccccc1 (configuration not stated)	none (no result: Dynein cargo inh, Lmaj promast, CHOP inh)
COc1cccc2[nH]c3c(N4CCC5(CC4)OCCO5)ncnc3c12	none (no result: Lmaj promast)
COC(=O)c1[nH]c2cc(C)ccc2c1NC(=O)CN1CCN(c2ccccc2OC)CC1	none
Clc1cccc(N/N=C/c2ccc(N3CCOCC3)cc2)c1	T cruzi inh 60, Lmaj promast 83
COc1ccccc1N1CCN(C(CNC(=O)c2ccco2)c2cccnc2)CC1 (configuration not stated)	Lmaj promast 80.8
NC(=O)C1CCCN(C(=O)CN2C(=O)NC(c3ccccc3)(c3ccccc3)C2=O)C1 (configuration not stated)	none (no result: T cruzi inh, Dynein cargo inh, Lmaj promast, CHOP inh)
c1ccc2cc(C3CCCCC3)ncc2c1	none (no result: T cruzi inh, Dynein cargo inh, Lmaj promast, CHOP inh)
Cc1ccc(-n2c(C)cc(C(=O)CN3CCCCC3)c2C)cc1	Lmaj promast 86
CCN(CC)CC(O)COc1ccc2c(c1)c(C(C)=O)c(C)n2-c1ccccc1 (configuration not stated)	Lmaj promast 100
CC1=C(C(=O)OC2CCCCCC2)C(c2ccc(C)o2)C2=C(CCCC2=O)N1 (configuration not stated)	none
Cc1[nH]c2ccccc2c1C(=O)/C=C/c1ccccc1Cl	CHOP inh 90
c1ccc2c(c1)[nH]c1c(N3CCC4(CC3)OCCO4)ncnc12	none
Cc1cc(N2CCCCC2)nc2ccc(NC(=O)c3ccc(Br)o3)cc12	Lmaj promast 94
Nc1nc(NCCCN2CCOCC2)nc(Nc2cccc(F)c2)c1[N+](=O)[O-]	none (no result: Lmaj promast)
CCOc1cc2c(cc1/C=C/c1noc(C)c1[N+](=O)[O-])OC(C)C2 (configuration not stated)	none (no result: Dynein cargo inh, Lmaj promast, CHOP inh)
Cc1nn(Cc2ccc(Cl)c(Cl)c2)c(C)c1NC(=O)c1cc(-c2ccco2)on1	CHOP inh 87
O=c1c(Oc2ccccc2Br)c(C(F)(F)F)oc2c(CN3CCCC3)c(O)ccc12	Lmaj promast 86
CC1CC(C)CN(C(=O)C(Cc2ccccc2)NC(=O)c2ccccc2)C1 (configuration not stated)	none (no result: Dynein cargo inh, Lmaj promast, CHOP inh)
Cc1ccc(NC(=O)COC(=O)C2=NNC(=O)CC2)c(Br)c1	none (no result: T cruzi inh, Dynein cargo inh, Lmaj promast, CHOP inh)
CCCCN(CC)CCNC(=O)c1cc2c(=O)n(C)c3ccccc3c2s1	T cruzi inh 61 (no result: Dynein cargo inh, Lmaj promast, CHOP inh)
COc1ccccc1C(c1nnnn1Cc1ccccc1)N1CCN(C2CCCC2)CC1 (configuration not stated)	none
CCN1C(=O)c2cccc3c(S(=O)(=O)NCc4ccccn4)ccc1c23	Lmaj promast 65.2
CN1CCc2c(sc(NC(=O)c3ccco3)c2C(N)=O)C1	none (no result: Dynein cargo inh, Lmaj promast, CHOP inh)
COc1ccccc1-c1c(C)oc2cc(OCC(=O)OCc3ccccc3)ccc2c1=O	Lmaj promast 87
Cc1cc(C)c(C#N)c(SCC(=O)OC2CCCCC2)n1	CHOP inh 77
CC(=O)Nc1ccc(Nc2ncnc3c2cnn3-c2ccccc2)cc1	none
Cc1[nH]c(C)c(C(=O)/C=C/c2ccc([N+](=O)[O-])cc2)c1C	none (no result: Dynein cargo inh, Lmaj promast, CHOP inh)
O=C(c1cc(-c2ccncc2)nc2ccc(Br)cc12)N1CCN(Cc2ccc3c(c2)OCO3)CC1	T cruzi inh 79.3
CC(C)C[C@@H](CO)N1CCN(Cc2ccc([N+](=O)[O-])cc2)CCC1=O	none (no result: Dynein cargo inh, Lmaj promast, CHOP inh)
CCCSC1=C(C#N)C(c2cccs2)C(C(=O)Nc2ccccc2)=C(C)N1 (configuration not stated)	Lmaj promast 89
O=C(COC(=O)c1ccc(Cl)nc1)NNC(=O)c1ccc(Br)cc1	none (no result: T cruzi inh, Dynein cargo inh, Lmaj promast, CHOP inh)
CCc1cccc(CC)c1C(OC(C)=O)c1cccnc1 (configuration not stated)	none (no result: Dynein cargo inh, Lmaj promast, CHOP inh)
Cc1cccc(CC(=O)NCCS(=O)(=O)N2CCN(c3cccc(Cl)c3)CC2)c1	none (no result: Dynein cargo inh, Lmaj promast, CHOP inh)
CCN(CC)S(=O)(=O)c1cc(C(=O)Nc2cc(Cl)ccc2N2CCN(C)CC2)ccc1Cl	Lmaj promast 100.0
COc1ccc2c(c1)[nH]c1c(N3CCN(Cc4ccc5c(c4)OCO5)CC3)ncnc12	Lmaj promast 78, CHOP inh 75
Nc1sc(-c2ccccc2)n[n+]1Cc1cccc2cccnc12	T cruzi inh 60 (no result: Lmaj promast)
CCc1ccc(CN(C)C(=O)CCc2nnc(CCc3cccc(OC)c3)o2)nc1	Lmaj promast 100
COc1ccc2c(c1)CN(C)S(=O)(=O)c1ccccc1-2	none (no result: T cruzi inh, Dynein cargo inh, Lmaj promast, CHOP inh)
CC1CCc2c(nc3sc4c(c3c2N)CCCC4)C1 (configuration not stated)	Lmaj promast 97.4
Cc1ccc2nc(SCC(=O)Nc3ccc(F)cc3F)nc(=O)n2c1	none (no result: Dynein cargo inh, Lmaj promast, CHOP inh)
Fc1ccc(NC(=S)NC2CC3CCC(C2)N3Cc2ccco2)cc1 (configuration not stated)	Lmaj promast 82
O=c1[nH]c(-c2ccccn2)nc(C(F)(F)F)c1Br	T cruzi inh 66, Lmaj promast 97
Cc1ccc2c(c1)N=C(c1ccc(Cl)cc1)CO2	CHOP inh 71
CC1CN(CC(=O)Nc2ccc(S(N)(=O)=O)cc2)CC(C)O1 (configuration not stated)	none (no result: Dynein cargo inh, Lmaj promast, CHOP inh)
CC(C)CCOC(=O)C[N+](C)(C)CCOC1CC2CCC1(C)C2(C)C (configuration not stated)	T cruzi inh 61, Lmaj promast 91
Cc1ccc(N2CCN(C(=O)c3cc(-c4ccc(F)cc4)[nH]c3C)CC2C)cc1 (configuration not stated)	none (no result: Dynein cargo inh, Lmaj promast, CHOP inh)
CCC(c1nnnn1CCc1ccccc1)N(Cc1ccco1)Cc1cc2c(C)ccc(C)c2[nH]c1=O (configuration not stated)	T cruzi inh 55, Lmaj promast 87, CHOP inh 90
O=C(Nc1cc(Cl)ccc1Cl)c1ccc(-c2ccccc2)cc1	Lmaj promast 50.7
C=CCNc1oc(-c2cccc(F)c2)nc1C#N	none (no result: T cruzi inh, Dynein cargo inh, Lmaj promast, CHOP inh)
Oc1cccc2ccc(/C=C/c3cccs3)nc12	Lmaj promast 94
